Active and inactive are the calls of the source.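 The calls were made as follows, unless noted: active = viability at or below 10% of carrier control in both of two separate runs; inconclusive = viability at or below 10% in only one of the two runs; inactive = the rest.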
Key:
[1] = reducers of endogenous Her2 protein level, primary screen, SKBR3 breast tumor cells, AlphaScreen, ATP viability (AID 461;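 active = Her2 level under about 52% in both replicate screens, with viability over 70% of control, limit read from the data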;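 as to Her2 level: lower value means less Her2 protein in the cells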;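 as to viability: percent of carrier control wells set as 100% viability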); conditions: 18-24 h, measured here: SKBR3 viability, ATP luminescence, at 10 µM
[2] = target: Receptor tyrosine-protein kinase erbB-2 (Homo sapiens) (UniProt P04626); assay: as above; conditions: 18-24 h, at 10 µM, stronger effect = lower value
Chain of Receptor tyrosine-protein kinase erbB-2 (Homo sapiens) (P04626 whole entry, looked up): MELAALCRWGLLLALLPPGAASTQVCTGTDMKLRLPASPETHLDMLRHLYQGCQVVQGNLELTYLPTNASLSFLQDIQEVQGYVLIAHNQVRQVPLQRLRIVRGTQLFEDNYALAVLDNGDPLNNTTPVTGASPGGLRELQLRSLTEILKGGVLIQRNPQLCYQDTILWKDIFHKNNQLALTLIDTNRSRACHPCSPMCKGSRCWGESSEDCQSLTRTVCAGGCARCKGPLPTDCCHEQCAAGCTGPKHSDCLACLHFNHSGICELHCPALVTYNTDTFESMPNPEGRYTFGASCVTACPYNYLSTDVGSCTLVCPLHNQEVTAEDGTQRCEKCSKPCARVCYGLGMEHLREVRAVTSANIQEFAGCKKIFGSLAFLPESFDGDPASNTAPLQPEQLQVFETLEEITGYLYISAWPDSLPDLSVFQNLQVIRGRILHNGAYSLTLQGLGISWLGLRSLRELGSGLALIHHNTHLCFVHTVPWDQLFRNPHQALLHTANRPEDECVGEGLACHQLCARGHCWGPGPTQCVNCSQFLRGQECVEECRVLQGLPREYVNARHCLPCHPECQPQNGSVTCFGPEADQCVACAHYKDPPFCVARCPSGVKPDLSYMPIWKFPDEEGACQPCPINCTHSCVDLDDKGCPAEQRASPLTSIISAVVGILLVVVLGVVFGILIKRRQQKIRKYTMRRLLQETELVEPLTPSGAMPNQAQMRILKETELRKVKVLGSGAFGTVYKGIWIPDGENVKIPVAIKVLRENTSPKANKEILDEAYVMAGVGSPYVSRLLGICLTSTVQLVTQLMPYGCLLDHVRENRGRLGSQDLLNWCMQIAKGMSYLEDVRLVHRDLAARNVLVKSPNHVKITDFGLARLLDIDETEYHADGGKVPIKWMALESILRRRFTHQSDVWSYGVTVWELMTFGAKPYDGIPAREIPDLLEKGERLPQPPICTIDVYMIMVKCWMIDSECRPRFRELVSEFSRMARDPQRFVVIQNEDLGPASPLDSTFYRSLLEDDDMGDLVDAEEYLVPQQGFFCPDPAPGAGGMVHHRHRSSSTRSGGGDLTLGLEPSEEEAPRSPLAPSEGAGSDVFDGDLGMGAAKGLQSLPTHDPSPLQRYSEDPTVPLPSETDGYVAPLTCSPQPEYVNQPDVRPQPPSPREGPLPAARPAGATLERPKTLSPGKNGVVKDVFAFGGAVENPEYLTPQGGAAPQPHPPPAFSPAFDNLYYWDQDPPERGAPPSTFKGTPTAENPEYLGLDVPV

[3] = SK-BR-3 cell growth inhibitors, pilot screen, 24 h, human (AID 572); conditions: SK-BR-3 viability, CellTiter-Glo luminescence, at 10 µM, stronger effect = lower value;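 also: compound exposure lasted between 18 and 24 h rather than exactly 24 h; 100% = carrier-treated control wells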
[4] = HUVEC growth inhibition – cell-based, human, primary screen (AID 575;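 active = viability at or below 30% in both replicate assays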;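 also: 100% = median of untreated cell wells with 0.1% DMSO on each plate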); conditions: HUVEC proliferation, CellTiter-Glo luminescence, 72 h; at 10 µM; stronger effect = lower value
How it was run: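 system = HUVEC primary cells | amount = 1250 cells/well | buffer or medium = supplemented EBM, 2% fetal bovine serum | dosing = single-point 10 µM, DMSO 0.1% final | times = 72 h compound incubation | detection = CTG luminescence | read-out = % viability relative to median vehicle-well signal on each plate | control set = vehicle and MePR control wells | format = collagen-coated 384-well format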

[5] = growth inhibitors of H69AR lung tumor, primary screen, human, duplicate replicates (AID 580;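 active = viability at or under a set limit in both replicates, limit being median viability minus 3 SD, cut at about 48% in these data, passing the limit was not always enough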;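 also: 100% = mean luminescence of untreated wells and 0% = no signal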); conditions: H69AR lung tumor cells viability, ATP luminescence, 72 h; at 10 µM; stronger effect = lower value
[6] = reversal of MRP1-mediated doxorubicin resistance, pilot screen, H69AR cells, doxorubicin co-treatment (AID 601;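 active = viability loss from added drug above about 55%, and viability with drug at most 40%, in both replicates, limit read from the data, passing the limit was not always enough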); conditions: CellTiter-Glo, 72 h, at 10 µM; for differential viability (reversal): stronger effect = higher value
[7] = 384-well plate pilot, post-Golgi transport modulator project, inhibition of yeast transport mutant growth (AID 636; in the data active = inhibition above about 31%); conditions: absorbance 615 nm, about 18 h, stronger effect = higher value
[8] = growth suppression of yeast trafficking mutant, preliminary HTS, modulators of trafficking downstream of Golgi apparatus project, 1536-format plate, OD 615 nm (AID 637; in the data active = inhibition above about 30%); conditions: yeast transport mutant growth, absorbance 615 nm, 18 h; stronger effect = higher value
[9] = H69AR cells + 2 uM doxorubicin, measured here: viability with 2 uM doxorubicin, stronger effect = lower value
[10] = H69AR cells, compound alone cytotoxicity

For CCN(CCO)C1CC(=O)N(c2ccccc2C)C1=O (stereo not given), the viability [1] was 95%, the Her2 level [2] was 93.5% (inactive) and the viability [3] was 95% (inactive). For the same compound, the viability [4] was 105% (inactive), the viability [5] was 101% (inactive) and the differential viability (reversal) ([6]; H69AR cells + 2 uM doxorubicin) was 24.2% (inactive). The viability [6, 9] was 76.7%, the viability [6, 10] was 101% and the inhibition [7] was -9.46% (inactive). For the same compound, the inhibition [8] was -2% (inactive).
With OCCNCCCCOc1ccccc1F the viability [1] was 84.5%, the Her2 level [2] was 128% (inactive) and the viability [3] was 84.5% (inactive). For the same compound, the viability [4] was 111% (inactive), the viability [5] was 102% (inactive) and the differential viability (reversal) ([6]; H69AR cells + 2 uM doxorubicin) was 8.07% (inactive). The viability [6, 9] was 94.3%, the viability [6, 10] was 102% and the inhibition [7] was 2.69% (inactive). For the same compound, the inhibition [8] was -8.17% (inactive).
In the case of C=CCn1c(=O)c2ccccc2n2c(SCC(=O)Nc3cc(C)on3)nnc12, the viability [1] is reported as 92.5%, the Her2 level [2] is reported as 89% (inactive) and the viability [3] is reported as 92.5% (inactive). The viability [4] was 87% (inactive), the viability [5] was 98.3% (inactive) and the differential viability (reversal) ([6]; H69AR cells + 2 uM doxorubicin) was 10.6% (inactive). The viability [6, 9] was 87.7%, the viability [6, 10] was 98.3% and the inhibition [7] was -3.65% (inactive). For the same compound, the inhibition [8] was 1.75% (inactive).
For CCC(C)(C)n1nnnc1C(c1cc2cc(OC)ccc2[nH]c1=O)N1CCc2ccccc21 (stereo not given), the viability [1] was 97%, the Her2 level [2] was 78% (inactive) and the viability [3] was 97% (inactive). For the same compound, the viability [4] was 67% (inactive), the viability [5] was 68% (inactive) and the differential viability (reversal) ([6]; H69AR cells + 2 uM doxorubicin) was -0.155% (inactive). The viability [6, 9] was 68.1%, the viability [6, 10] was 68% and the inhibition [7] was -3.6% (inactive). The inhibition [8] was -4.59% (inactive).
For C=CCn1cc(C(=O)NCCOC)c(=O)c2cc(S(=O)(=O)N(CC)CC)ccc21, the viability [1] was 98.5%, the Her2 level [2] was 93.5% (inactive) and the viability [3] was 98.5% (inactive). The viability [4] was 86.6% (inactive), the viability [5] was 83.1% (inactive) and the differential viability (reversal) ([6]; H69AR cells + 2 uM doxorubicin) was -9.34% (inactive). For the same compound, the viability [6, 9] was 92.4%, the viability [6, 10] was 83.1% and the inhibition [7] was -5.13% (inactive). The inhibition [8] was -2.73% (inactive).
For O=C(CC(C(=O)N1CCc2ccccc21)n1ccnc1)NCc1cccnc1 (stereo not given), the viability [1] was 100%, the Her2 level [2] was 100% (inactive) and the viability [3] was 100% (inactive). The viability [4] was 97.9% (inactive), the viability [5] was 89.1% (inactive) and the differential viability (reversal) ([6]; H69AR cells + 2 uM doxorubicin) was -10.9% (inactive). The viability [6, 9] was 100%, the viability [6, 10] was 89.1% and the inhibition [7] was 1.17% (inactive). The inhibition [8] was 1.8% (inactive).
For CC1CCCC(NC(=O)CSc2ncccc2C(=O)O)C1C (stereo not given), the viability [1] was 95%, the Her2 level [2] was 79% (inactive) and the viability [3] was 95% (inactive). The viability [4] was 86.4% (inactive), the viability [5] was 87.8% (inactive) and the differential viability (reversal) ([6]; H69AR cells + 2 uM doxorubicin) was 3.03% (inactive). For the same compound, the viability [6, 9] was 84.7%, the viability [6, 10] was 87.8% and the inhibition [7] was -4.61% (inactive). For the same compound, the inhibition [8] was -4.36% (inactive).
In the case of CN(C)/C=C(\C#N)c1nc2ccccc2[nH]1, the viability [1] is reported as 85%, the Her2 level [2] is reported as 90% (inactive) and the viability [3] is reported as 85% (inactive). The viability [4] was 97.6% (inactive), the viability [5] was 98% (inactive) and the differential viability (reversal) ([6]; H69AR cells + 2 uM doxorubicin) was 20.9% (inactive). For the same compound, the viability [6, 9] was 77%, the viability [6, 10] was 98% and the inhibition [7] was 2.37% (inactive). For the same compound, the inhibition [8] was -8.36% (inactive).
With CCCn1c(-c2ccc(F)cc2)cnc1SCC(=O)O the viability [1] was 128%, the Her2 level [2] was 98.5% (inactive) and the viability [3] was 128% (inactive). For the same compound, the viability [4] was 101% (inactive), the viability [5] was 84.8% (inactive) and the differential viability (reversal) ([6]; H69AR cells + 2 uM doxorubicin) was 3.56% (inactive). For the same compound, the viability [6, 9] was 81.2%, the viability [6, 10] was 84.8% and the inhibition [7] was -3.33% (inactive). The inhibition [8] was 2.79% (inactive).
In the case of COC(=O)CSc1nc(C)c(C(C)=O)cc1C#N, the viability [1] is reported as 92%, the Her2 level [2] is reported as 90.5% (inactive) and the viability [3] is reported as 92% (inactive). For the same compound, the viability [4] was 111% (inactive), the viability [5] was 90.1% (inactive) and the differential viability (reversal) ([6]; H69AR cells + 2 uM doxorubicin) was 9.68% (inactive). For the same compound, the viability [6, 9] was 80.4%, the viability [6, 10] was 90.1% and the inhibition [7] was -0.93% (inactive). The inhibition [8] was -0.65% (inactive).
For O=C(CN(CCc1ccccc1)C(=O)CNS(=O)(=O)c1ccccc1)NCC1CCCO1 (stereo not given), the viability [1] was 91%, the Her2 level [2] was 87.5% (inactive) and the viability [3] was 91% (inactive). The viability [4] was 86.9% (inactive), the viability [5] was 102% (inactive) and the differential viability (reversal) ([6]; H69AR cells + 2 uM doxorubicin) was 5.36% (inactive). The viability [6, 9] was 96.2%, the viability [6, 10] was 102% and the inhibition [7] was -0.81% (inactive). For the same compound, the inhibition [8] was -2.13% (inactive).
In the case of CCOc1ccccc1NC(=O)NC1CCN(CC(=O)Nc2ccc3c(c2)OCCO3)CC1, the viability [1] is reported as 119%, the Her2 level [2] is reported as 97% (inactive) and the viability [3] is reported as 119% (inactive). For the same compound, the viability [4] was 73.9% (inactive), the viability [5] was 86.8% (inactive) and the differential viability (reversal) ([6]; H69AR cells + 2 uM doxorubicin) was -7.47% (inactive). The viability [6, 9] was 94.3%, the viability [6, 10] was 86.8% and the inhibition [7] was -0.39% (inactive). The inhibition [8] was 7.54% (inactive).
For CCN(Cc1nc2cc(OC)c(OC)cc2c(=O)[nH]1)C(=O)c1ccc(S(=O)(=O)N(C)C)cc1, the viability [1] was 113%, the Her2 level [2] was 106% (inactive) and the viability [3] was 113% (inactive). The viability [4] was 88.2% (inactive), the viability [5] was 109% (inactive) and the differential viability (reversal) ([6]; H69AR cells + 2 uM doxorubicin) was 10.3% (inactive). The viability [6, 9] was 98.5%, the viability [6, 10] was 109% and the inhibition [7] was -3.07% (inactive). The inhibition [8] was 3.44% (inactive).
For O=[n+]1c2c(n([O-])c3cc(F)c(N4CCCC4)cc31)CCC2, the viability [1] was 101%, the Her2 level [2] was 86.5% (inactive) and the viability [3] was 101% (inactive). The viability [4] was 90.6% (inactive), the viability [5] was 74% (inactive) and the differential viability (reversal) ([6]; H69AR cells + 2 uM doxorubicin) was 5.59% (inactive). The viability [6, 9] was 68.4%, the viability [6, 10] was 74% and the inhibition [7] was -2.57% (inactive). The inhibition [8] was 1.9% (inactive).
